Screening results as filed in PubChem.
TROY NFkB inh: inhibitors of TROY-dependent NF-kB signaling; inhibition, % at 10 µM; Q293 LMP1-TROYcd NF-kB luciferase reporter, 4 h; 360,000 tested, 0.98% active;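 active means compounds whose plate-normalised and pattern-corrected inhibition of the luciferase reporter signal at the single screening dose is 50% or more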
NR2E3 ag-1: agonists of human NR2E3 nuclear receptor; CHO-S Gal4-NCOR/VP16-NR2E3 two-hybrid, luciferase; inhibition of corepressor binding, % at 3.98 µM; 360,000 tested, 0.35% active; AID 602229;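 active means inhibition above the mean of all tested compounds plus 3 SD, cut at about 70% in these data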;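 further: 0% = DMSO with NR2E3 transfected cells and 100% = cells lacking NR2E3 construct; higher means lower luciferase signal from less NR2E3 corepressor binding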
Target sequence (Q9Y5X4 whole entry, looked up, the tested form may be a part): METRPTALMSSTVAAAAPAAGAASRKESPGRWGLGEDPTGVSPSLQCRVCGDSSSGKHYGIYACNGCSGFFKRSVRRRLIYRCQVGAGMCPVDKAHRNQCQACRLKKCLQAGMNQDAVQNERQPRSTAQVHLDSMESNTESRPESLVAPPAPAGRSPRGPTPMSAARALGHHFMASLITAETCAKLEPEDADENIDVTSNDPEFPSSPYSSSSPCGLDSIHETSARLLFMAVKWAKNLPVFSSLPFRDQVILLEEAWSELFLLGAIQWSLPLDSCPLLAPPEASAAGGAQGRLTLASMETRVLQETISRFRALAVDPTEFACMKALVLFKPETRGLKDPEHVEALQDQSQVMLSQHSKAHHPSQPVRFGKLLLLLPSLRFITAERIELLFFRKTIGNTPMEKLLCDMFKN
NR2E3 ag-2: activates human photoreceptor nuclear receptor NR2E3; inhibition of corepressor binding, % at 4.78 µM; AID 2300; GST-NR2E3/biotin-RetCOR TR-FRET, 1536-well; 320,000 tested, 0.12% active; Q9Y5X4;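 active means percent inhibition above the cutoff of mean plus 3 SD of all tested compounds, set per screening campaign, cut at about 20% in these data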;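 further: 0% = DMSO wells and 100% = biotin wells as full block of FRET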
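Assay system: NR2E3–RetCOR corepressor complex. Quantity: 1.35 nM GST-NR2E3. Buffer or medium: pH 7.5 Tris-based buffer. Reagent: biotinylated RetCOR corepressor at 7 nM final. Schedule: 5 h at 4 °C. Detection: TR-FRET, emission read at 617 and 671 nm. Replicates: one well per compound, singlicate testing.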
EBV LMP1 NFkB: reduces LMP1-driven NF-kappaB luciferase signal. LMP1-induced NF-kappaB luciferase reporter cells, luminescence. 350,000 tested, 0.69% active. inhibition, % at 12.5 µM. AID 504558; in the data active means inhibition above about 41%;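 further: 0% = neutral control wells and 100% = reference inhibitor control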
HIF activator: HIF pathway transcriptional activation. U2OS HRE-luciferase reporter, luminescence; normalized: DMSO 0%, desferrioxamine 100%. activation, % at 7.5 µM (by protocol). 300,000 tested, 0.32% active;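 active means mean activation of at least 10% of the iron chelator positive control signal, with at least half of replicates also reaching 10%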
NR2E3 ag conf: confirmation of human NR2E3 agonists; shares compounds with NR2E3 ag-1; CHO-S mammalian two-hybrid NR2E3-NCOR, luciferase luminescence; inhibition, % at 3.98 µM; 2,300 tested, 51% active;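 active means average inhibition above a cutoff equal to the mean inhibition of all tested compounds plus one SD, cut at about 70% in these data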;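 further: 0% = DMSO in NR2E3 cells and 100% = DMSO in cells lacking NR2E3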
GAL4-VP16 luc: GAL4-VP16 reporter inhibition in NR2E3 agonist counterscreen | shares compounds with NR2E3 ag-1 | CHO-S GAL4-VP16 luciferase reporter, luminescence | inhibition, % at 3.98 µM | 2,300 tested, 29% active | AID 624379;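 active means mean inhibition above a cutoff equal to the average over all tested compounds plus one standard deviation, cut at about 70% in these data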;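 further: luciferase from a UAS reporter driven by GAL4-VP16 transactivation; 0% = DMSO with VP16-transfected cells and 100% = DMSO with cells lacking VP16; higher means less reporter light so more repression of VP16 activity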
Active calls of the source: *; / = no result shown. This is a sample that favours compounds with a hit; in the whole collection about 2% have one here.

SMILES	TROY NFkB inh	NR2E3 ag-1	NR2E3 ag-2	EBV LMP1 NFkB	HIF activator	NR2E3 ag conf	GAL4-VP16 luc
CCOC(=O)C1CCN(C(=O)C2CCCN(S(=O)(=O)c3ccc(OCC)c(Cl)c3)C2)CC1 (stereo not drawn)	14	70	-2	20	0	21	51
Cc1cccc(OCCNC(=O)CCNS(=O)(=O)c2ccc3ccccc3c2)c1	0	-9	-1	-3	/	/	/
Cc1ccc([C@H]2C(C(=O)O)=CC[C@@H](c3ccc(C(C)C)cc3)N2S(=O)(=O)c2ccc(C)cc2)cc1	28	92*	/	1	/	51	36
Cc1noc(C)c1COC(=O)c1cccc(S(=O)(=O)N2CCCCCC2)c1	17	62	-1	5	/	45	58
O=C(CSc1ccc(-c2ccc3c(c2)OCO3)nn1)Nc1nccs1	-12	5	-10	-14	0	/	/
CNC[C@H]1OCc2ccccc2-c2ccccc2C(=O)N([C@@H](C)CO)C[C@H]1C	-14	-18	/	0	/	/	/
c1csc(CNc2ccc3c(c2)OCCO3)c1	30	58	1	3	/	48	3
Cc1cc(C)nc(SCC(=O)Nc2sc3c(c2C#N)CCC(C)C3)n1 (stereo not drawn)	-10	71*	-3	6	-1	74*	77*
CC(C)Nc1ncnc2c1ncn2[C@H]1CN(Cc2ccc(-c3ccccc3)cc2)C[C@@H](CO)O1	30	73*	/	/	/	70	52
CC(=O)Nc1ccc(S(=O)(=O)NCCSCc2ccccc2Cl)cc1	20	71*	4	20	-1	82*	65
CN(Cc1nc(-c2ccc(Cl)cc2)no1)C(=O)c1ccc2c(c1)OCO2	17	6	-3	6	1	/	/
Cc1sc2ncnc(NCC3COc4ccccc4O3)c2c1C (stereo not drawn)	41	92*	-1	49*	0	97*	89*
Cc1cc([N+](=O)[O-])ccc1NC(=O)CCC(=O)N1CCCCCC1	-19	-4	2	-3	0	/	/
CC1(c2ccc3ccccc3c2)NC(=O)N(CC(=O)N2CCN(Cc3ccc(C#N)cc3)CC2)C1=O (stereo not drawn)	10	105*	/	30	/	90*	80*
CC(=O)N1CCc2cc(S(=O)(=O)NC3CCCc4ccccc43)ccc21 (stereo not drawn)	11	67	3	0	/	56	53
CCOC(=O)c1c2c3c(cccc3n(C)c1=O)C(=O)c1ccccc1-2	6	-9	-1	20	0	/	/
Cc1cc(NC(=O)CSc2nc3c(sc4ccccc43)c(=O)n2CCCN2CCOCC2)n[nH]1	10	72*	2	-54	1	96*	20
Cc1ccc(NC(=O)C2CCN(S(=O)(=O)c3ccc4c(c3)NC(=O)C(C)S4)CC2)cc1Cl (stereo not drawn)	47	105*	-1	40*	0	98*	85*
Cc1ccc(Cl)cc1N1CCN(C(=O)COc2ccc(S(=O)(=O)NC(C)C)cc2)CC1	32	56	3	11	1	64	42
Fc1ccc(NC(=S)N2CCCN(c3ccc(C(F)(F)F)cn3)CC2)c(F)c1	27	69	3	19	0	91*	77*
C/C(=N\NC(=O)C1CC1(c1ccccc1)c1ccccc1)c1cccc([N+](=O)[O-])c1 (stereo not drawn)	-2	8	5	-15	0	/	/
CCN(CC)c1nc(-c2ccccn2)nc(-c2ccccc2)c1C#N	5	83*	5	12	0	47	39
CC(C)CNC(=O)C1(N2C(=O)c3ccccc3C2=O)CCCC1	-14	51	/	-8	/	-11	2
COc1ccc(NS(=O)(=O)c2ccc(N3CCOCC3)c(N)c2)cc1	12	85*	4	29	/	90*	78*
O=C(CSc1nnnn1-c1ccc2c(c1)OCCO2)Nc1nc2c(s1)CCCC2	33	96*	3	7	0	98*	5
O=C(Nc1ccc(Cl)cc1)c1cc2c(cc1O)[nH]c1ccccc12	55*	101*	-1	17	0	99*	90*
